Consider four molecules from ChEMBL document CHEMBL3244198, “Hetacillin (R)- and (S)-sulfoxides. Synthesis and structure-activity relationships” (1978).

Format in all cases: functional
Test [1] relates to Streptococcus pneumoniae. In words: Antibacterial activity against Streptococcus pneumoniae 9585 by two-fold serial dilution technique. An outline of the steps:
(§1)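 MIC read as µg/mL from twofold serial dilutions of each compound in nutrient broth, tested against the named strain.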

Test [2] relates to Streptococcus pyogenes. Nature of the test: Antibacterial activity against Streptococcus pyogenes 9604 by two-fold serial dilution technique. An outline of the steps:
as §1

Test [3] relates to Staphylococcus aureus. In words: Antibacterial activity against Staphylococcus aureus 9537 by two-fold serial dilution technique. The method, boiled down: as §1
Test [4] deals with Staphylococcus aureus. In words: Antibacterial activity against penicillin-resistant Staphylococcus aureus 9606 by two-fold serial dilution technique. The method, boiled down:
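MIC (µg/mL) was determined by twofold serial dilution in nutrient broth against penicillin-resistant S. aureus 9606.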

Test [5] concerns Escherichia coli. In words: Antibacterial activity against Escherichia coli 15119 by two-fold serial dilution technique. An outline of the steps:
as §1

For test [6], the system named is Proteus mirabilis. Nature of the test: Antibacterial activity against Proteus mirabilis 9900 by two-fold serial dilution technique. The method, boiled down:
as §1

The test system of test [7] is Proteus vulgaris. In words: Antibacterial activity against Proteus vulgaris 9716 by two-fold serial dilution technique. An outline of the steps:
as §1

The test system of test [8] is Streptococcus pyogenes. In words: Antibacterial activity against Streptococcus pyogenes A9604 infected in mouse assessed as mouse survival administered intramuscularly at 1 hr post-infection measured for 5 days. The conditions noted are these: A9604, im, read-out: PD50. The method, boiled down: (§2)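 Mice were challenged intraperitoneally with about 1.3 × 10^3 S. pyogenes A9604 per mouse, diluted in brain heart infusion broth to give a uniform lethal infection. Fourfold compound dilutions were given intramuscularly or orally at 1 and 3.5 h postinfection. Survivors were followed for 5 days. PD50 is the total dose (mg/kg) protecting 50% of mice, calculated by the Spearman-Kärber method.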

Test [9] has as its system Streptococcus pyogenes. Nature of the test: Antibacterial activity against Streptococcus pyogenes A9604 infected in po dosed mouse assessed as mouse survival administered at 3.5 hrs post-infection measured for 5 days. The settings on record: read-out: PD50. The method, boiled down:
as §2

Molecules are shown by their SMILES. Values after ≈ are worked out from the molar mass of the structure shown. Bounds are passed on as bounds.

Regarding `CC1(C)N=C(c2ccccc2)C(=O)N1[C@@H]1C(=O)N2[C@@H]1[S@+]([O-])C(C)(C)[C@@H]2C(=O)O`, the minimum inhibitory concentration (MIC) (usually the lowest concentration that inhibits growth of the organism) in test [1] was 1 µg/mL (≈ 2.48 µM); in [2] it was 1 µg/mL (≈ 2.48 µM); in test [3] it was over 8 µg/mL; in test [4], over 125 µg/mL; in test [5], over 125 µg/mL; in test [6] it was over 125 µg/mL. In [7], this molecule had an MIC of over 125 µg/mL.
Turning to `CC1(C)N[C@H](c2ccccc2)C(=O)N1[C@@H]1C(=O)N2[C@@H]1[S@+]([O-])C(C)(C)[C@@H]2C(=O)O`, the MIC in [1] is 0.13 µg/mL (≈ 0.321 µM); in test [2], 0.13 µg/mL (≈ 0.321 µM); in test [3] it was 1 µg/mL (≈ 2.47 µM); in test [4], over 125 µg/mL; in test [5], 8 µg/mL (≈ 19.7 µM); in test [6] it was 1 µg/mL (≈ 2.47 µM). Further, in test [7], it took 1 µg/mL (≈ 2.47 µM) to inhibit growth (MIC). Moreover, the ED50 was determined as 3.1 mg/kg in [8] and 9.4 mg/kg in [9].
Consider `CC1(C)N[C@H](c2ccccc2)C(=O)N1[C@@H]1C(=O)N2[C@@H]1[S@@+]([O-])C(C)(C)[C@@H]2C(=O)O`, for which the MIC in test [1] is 0.5 µg/mL (≈ 1.23 µM); in test [2] it was 0.5 µg/mL (≈ 1.23 µM); in test [3], 4 µg/mL (≈ 9.86 µM); in test [4] it was over 125 µg/mL; in test [5], 32 µg/mL (≈ 78.9 µM); in test [6], 4 µg/mL (≈ 9.86 µM). For the same molecule, the MIC in test [7] was 4 µg/mL (≈ 9.86 µM). The ED50 was 9.6 mg/kg in test [8] and over 25 mg/kg in [9].
For the molecule `CC1(C)S[C@@H]2[C@H](N3C(=O)[C@@H](c4ccccc4)NC3(C)C)C(=O)N2[C@H]1C(=O)O` [HETACILLIN], the MIC in [1] is 0.004 µg/mL (≈ 0.0103 µM); in test [2] it was 0.004 µg/mL (≈ 0.0103 µM); in test [3], 0.016 µg/mL (≈ 0.0411 µM); in [4], over 125 µg/mL; in test [5] it was 1 µg/mL (≈ 2.57 µM); in test [6], 0.13 µg/mL (≈ 0.334 µM). The same molecule showed a minimal inhibitory concentration (MIC) in test [7] of 0.13 µg/mL (≈ 0.334 µM). Moreover, the ED50 in test [8] is 0.2 mg/kg; in test [9], 0.3 mg/kg.
